From ChEMBL document CHEMBL4422635, “Structure-Based Discovery of a Subtype-Selective Inhibitor Targeting a Transient Receptor Potential Vanilloid Channel” (J Med Chem, 2019)
Active and inactive are the calls of the source. The rule behind the calls is not given here.

Assays:
Homo sapiens = species: Homo sapiens; assay: Inhibition of LPA-induced TRPV2/LPAR1 mediated cell migration in human PC3M cells at 0.1 uM after 24 hrs by transwell migration assay; assay type: cell-based
[1] = system: T1, Transient receptor potential cation channel subfamily V member 2 (Mus musculus), Q9WTR1 [Q525A]; assay: Antagonist activity at mouse TRPV2 Q525A mutant expressed in HEK293T cells assessed as inhibition of 2-APB evoked currents at -60 mV holding potential by whole-cell patch clamp assay; assay type: cell-based
T1 sequence (whole entry): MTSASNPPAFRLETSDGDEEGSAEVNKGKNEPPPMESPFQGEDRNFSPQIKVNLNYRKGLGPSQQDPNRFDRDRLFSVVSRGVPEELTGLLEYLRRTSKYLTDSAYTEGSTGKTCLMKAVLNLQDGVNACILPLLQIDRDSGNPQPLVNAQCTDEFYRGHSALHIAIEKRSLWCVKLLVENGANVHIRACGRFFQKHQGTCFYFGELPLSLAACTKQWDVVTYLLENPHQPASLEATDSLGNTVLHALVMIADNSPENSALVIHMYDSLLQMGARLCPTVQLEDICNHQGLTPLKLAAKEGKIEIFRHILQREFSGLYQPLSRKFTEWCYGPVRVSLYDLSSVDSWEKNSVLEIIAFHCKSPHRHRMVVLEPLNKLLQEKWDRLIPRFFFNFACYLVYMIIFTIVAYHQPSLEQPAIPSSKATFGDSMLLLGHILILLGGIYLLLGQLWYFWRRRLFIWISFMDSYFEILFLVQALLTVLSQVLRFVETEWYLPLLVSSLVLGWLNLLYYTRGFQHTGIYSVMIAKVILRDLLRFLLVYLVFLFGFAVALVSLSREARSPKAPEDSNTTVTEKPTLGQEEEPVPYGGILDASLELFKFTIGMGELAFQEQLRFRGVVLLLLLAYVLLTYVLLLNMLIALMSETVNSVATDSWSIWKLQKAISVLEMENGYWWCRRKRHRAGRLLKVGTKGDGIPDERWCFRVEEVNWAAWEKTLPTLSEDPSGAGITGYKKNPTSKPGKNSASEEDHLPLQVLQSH
Outline: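 Whole-cell voltage clamp of transiently transfected HEK293T cells co-expressing GFP, recorded 36-96 h post-transfection. Hold -60 mV; pipettes 3-7 MΩ. Bath 165 mM NaCl, 10 mM HEPES pH 7.3; pipette 140 mM KCl, 10 mM HEPES pH 7.3. Room temperature (~25 °C). IC50 from Hill fits of I/I0, the current ratio after vs before inhibitor; mean ± SEM.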

CCCN(C)c1cc(C(F)(F)F)nc(SCCC(=O)NCc2ccco2)n1
inhibition (Homo sapiens): Active
inhibition [1]: inactive
